Screens from PubChem BioAssay.
OX1R antag-1 – OX1R (human) antagonism | OX1R-expressing cells, FRET antagonist read-out | inhibition, % at 6.6 µM | 330,000 compounds, 1.8% hits; in the data active = inhibition mostly above about 38%, no sharp cut-off; inactive = mostly below about 40%;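 note: 0% = agonist challenge alone and 100% = reference antagonist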
TAAR1 antagonist – human TAAR1 antagonism | inhibition, % at 3 µM | Q96RJ0 | CHO RD-HGA16 TAAR1, Fluo-8 calcium fluorescence, antagonist | 360,000 compounds, 1.5% hits;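 active = inhibition above a per-plate cutoff, the mean inhibition of test compounds on that plate plus 3 SD, cut at about 49% in these data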;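 note: 0% = DMSO plus EC80 beta-PEA response and 100% = DMSO alone without agonist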
Target sequence (Q96RJ0 whole entry, looked up): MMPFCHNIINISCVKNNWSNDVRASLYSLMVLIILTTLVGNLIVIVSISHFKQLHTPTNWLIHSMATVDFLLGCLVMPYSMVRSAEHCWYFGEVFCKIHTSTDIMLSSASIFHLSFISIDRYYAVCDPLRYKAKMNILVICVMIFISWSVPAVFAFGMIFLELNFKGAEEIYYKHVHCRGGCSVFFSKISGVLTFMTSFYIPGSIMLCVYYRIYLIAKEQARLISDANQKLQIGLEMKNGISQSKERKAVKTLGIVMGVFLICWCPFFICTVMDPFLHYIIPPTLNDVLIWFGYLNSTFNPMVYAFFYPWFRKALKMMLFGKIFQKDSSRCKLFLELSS
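System: RD-HGA16 CHO cells with stable hTAAR1 and Gα16 | Probe or stimulus: EC80 β-phenethylamine stimulus | Dosing: 3 µM, single point | Times: Dye loading 75 min at 37 °C, then 30 min room temperature | Measured by: Fluo-8 calcium-sensitive fluorescence | Read-out basis: % inhibition of agonist calcium response | Replicates: n of 1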
OX1R antag-2 – blocks the human orexin 1 receptor; inhibition, % at 5 µM; O43613; CHO/OX1R cells, Fluo-8 calcium fluorescence, orexin A; 330,000 compounds, 0.43% hits; AID 434989;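 active = inhibition above its plate's threshold, mean inhibition of all tested compounds on the plate plus 3 SD, cut at about 37% in these data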;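 note: 0% = orexin A challenge wells and 100% = SB-334867-A antagonist wells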
CHO parental Ca – counter-screen: ATP calcium response change in parental CHO cells; parental CHO-K1, ATP-induced calcium, Fluo-8 fluorescence; inhibition, % at 5.6 µM; 330,000 compounds, 0.63% hits; AID 463079;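 active = inhibition above that plate's mean sample inhibition plus 3 SD, cut at about 26% in these data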;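 note: 0% = ATP-challenged DMSO wells and 100% = DMSO wells without ATP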
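Material – parental CHO cells · Reagent – ATP stimulus · Compound – single nominal dose of 5.6 µM per compound · Detection – Fluo-8 fluorescence · Read-out basis – percent inhibition of calcium signal · Controls – ATP-challenged DMSO wells low, unchallenged DMSO wells high · Repeats – no replicates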
TAAR1 agonist – human TAAR1 agonism. Q96RJ0. CHO RD-HGA16 TAAR1, Fluo-8 calcium fluorescence; vehicle wells 0%, saturating PEA agonist 100%. activation, % at 3 µM. 360,000 compounds, 0.99% hits. AID 624467;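 active = activation above the mean activation of all test compounds in the run plus 3 SD, cut at about 38% in these data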
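Assay system – CHO-derived RD-HGA16 cells with stable Gα16 and human TAAR1 · Compound dosing – one-point dosing at 3 µM (nominal) · Incubation – 17-24 h seeding, 75 min 37 °C dye, 30 min RT · Measured by – kinetic Fluo-8 calcium fluorescence · Control set – DMSO vehicle as 0%, PEA at EC100 as 100% · Repeats – single well for each compound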
GPR7 antag – human neuropeptides B/W receptor 1 antagonism; 290,000 compounds, 1.1% hits; inhibition, % at 4.4 µM; GPR7-expressing cells, fluorescence antagonist assay; in the data active = inhibition above about 16%, passing the limit was not always enough;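 note: cells stimulated with the agonist NPW; 0% = agonist with vehicle and 100% = vehicle without agonist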
Target sequence (P48145 whole entry, looked up): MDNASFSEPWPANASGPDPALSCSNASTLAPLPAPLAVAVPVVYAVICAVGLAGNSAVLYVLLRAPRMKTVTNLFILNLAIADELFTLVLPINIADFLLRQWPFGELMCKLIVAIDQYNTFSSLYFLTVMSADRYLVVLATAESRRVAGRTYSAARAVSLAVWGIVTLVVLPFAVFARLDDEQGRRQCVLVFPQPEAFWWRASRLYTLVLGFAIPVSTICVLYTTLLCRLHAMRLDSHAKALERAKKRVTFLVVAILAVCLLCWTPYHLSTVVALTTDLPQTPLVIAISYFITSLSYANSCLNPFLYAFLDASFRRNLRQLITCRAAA
nonsel antag count – counter-screen for TAAR1 antagonists: nonselective antagonists; shares compounds with TAAR1 antagonist; counterscreen cell line, calcium fluorescence, antagonist mode; inhibition, % at 3 µM; 2,400 compounds, 77% hits; AID 651780; in the data active = inhibition above about 22%;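 note: CHO-Ga16 host cells stimulated with ATP at an EC80 level; 0% = agonist EC80 plus vehicle and 100% = vehicle without agonist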
TAAR1 ant conf – human TAAR1 antagonism, confirmed | 2,400 compounds, 40% hits | TAAR1-expressing cells, fluorescence antagonist read-out | inhibition, % at 3 µM | AID 651785 | shares compounds with TAAR1 antagonist; in the data active = inhibition above about 49%;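 note: CHO-Ga16 host cells challenged with agonist PEA near its EC80; 0% = agonist at EC80 plus vehicle and 100% = vehicle with no agonist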
Ga16 ag counter – nonselective Ga16 agonism, counter-screen; 2,400 compounds, 18% hits; shares compounds with TAAR1 antagonist; Ga16-expressing cells, calcium fluorescence, agonist counterscreen; activation, % at 3 µM; in the data active = activation above about 12%;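 note: 0% = vehicle wells and 100% = saturating stimulus response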
TAAR1 ag counter – activates human TAAR1 in antagonist counter-screen; activation, % at 3 µM; shares compounds with TAAR1 antagonist; 2,400 compounds, 2% hits; hTAAR1 cell line, fluorescence activation, agonist mode; in the data active = activation above about 37%;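 note: CHO cells stably expressing TAAR1 with calcium dye readout; 0% = DMSO vehicle and 100% = full agonist response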
An asterisk follows results filed as active. Rows were chosen to be rich in hits. Some 4.6% of all compounds tested hit in one or more screens of this group.

CCCc1cc(C(=O)Nc2ccc(C(=O)c3ccccc3)cc2)n(C)n1 was read as OX1R antag-1 21, TAAR1 antagonist 72*, OX1R antag-2 -16, CHO parental Ca -8, TAAR1 agonist -1, GPR7 antag 16, nonsel antag count 34*, TAAR1 ant conf 55*, Ga16 ag counter 7 and TAAR1 ag counter 4.
For CC1(CC(=O)N/N=C/c2ccc(-c3ccc(C(=O)O)cc3)o2)OCCO1 the results were OX1R antag-1 31, TAAR1 antagonist -25, OX1R antag-2 -1, CHO parental Ca -2, TAAR1 agonist 9 and GPR7 antag -15.
`CCCCCCCCN1C(=O)[C@@H](CC(=O)N2CCOCC2)C[C@@]2(C(=O)OC)C1=C[C@H](C1CCCC1)O[C@@H]2C` gave TAAR1 antagonist -44 and TAAR1 agonist -2.
O=C(Nc1ccc(N2CCN(C(=O)c3ccco3)CC2)c(Cl)c1)c1cc2ccccc2o1 was read as OX1R antag-1 72*, TAAR1 antagonist 84*, OX1R antag-2 18, CHO parental Ca 36*, TAAR1 agonist 16, GPR7 antag 18, nonsel antag count 41*, TAAR1 ant conf 67*, Ga16 ag counter 10 and TAAR1 ag counter 10.
Screening OC1(c2cccc(C(F)(F)F)c2)CCN(c2ccc(-c3ccccc3)nn2)CC1 returned OX1R antag-1 15, TAAR1 antagonist 75*, OX1R antag-2 -13, CHO parental Ca -5, TAAR1 agonist 10, GPR7 antag -12, nonsel antag count 19, TAAR1 ant conf 39, Ga16 ag counter 4 and TAAR1 ag counter -1.
Screening CC(C#N)(NC(=O)CN1CCN(S(=O)(=O)c2cccc(F)c2)CC1)C1CC1 (stereo not drawn) returned TAAR1 antagonist -4 and TAAR1 agonist 1.
For CCOC(=O)CN1CCCc2nc(-c3ccc(OC)cc3)ccc21 the results were TAAR1 antagonist -12 and TAAR1 agonist 0.
Cc1ccc(OCCn2cnc3cc([N+](=O)[O-])ccc3c2=O)cc1 was read as OX1R antag-1 33, TAAR1 antagonist 78*, OX1R antag-2 -23, CHO parental Ca -13, TAAR1 agonist 11, GPR7 antag 7, nonsel antag count 31*, TAAR1 ant conf 51*, Ga16 ag counter 9 and TAAR1 ag counter 7.
For COc1ccc(-c2cc(C(=O)N(C)CC(=O)Nc3cccc(F)c3)c3ccccc3n2)cc1 the results were OX1R antag-1 38, TAAR1 antagonist 82*, OX1R antag-2 -13, CHO parental Ca -1, TAAR1 agonist 8, nonsel antag count 41*, TAAR1 ant conf 61*, Ga16 ag counter 10 and TAAR1 ag counter 6.
`N#Cc1ccc(-c2nc3ccc(Br)cn3c2Cc2ccccc2)cc1` gave TAAR1 antagonist 39 and TAAR1 agonist 0.
For CSCC[C@@H](C(=O)NCCCCCCCCCCC(=O)N1CCN(C(=O)OC(C)(C)C)CC1)n1cc(CCO)nn1 the results were OX1R antag-1 14, TAAR1 antagonist 50*, OX1R antag-2 -42, CHO parental Ca -6, TAAR1 agonist 20, nonsel antag count 28*, TAAR1 ant conf 42, Ga16 ag counter 9 and TAAR1 ag counter 10.
Screening Cc1nc2ccccc2c2c1C(=O)N(c1ccc(C(=O)O)cc1)C2=O returned OX1R antag-1 5, TAAR1 antagonist 13, OX1R antag-2 -2, CHO parental Ca 14, TAAR1 agonist 2 and GPR7 antag -11.
Screening COc1cccc(CCNc2ccc(N3C(=O)CC(C)C3=O)cc2[N+](=O)[O-])c1 (stereo not drawn) returned OX1R antag-1 30, TAAR1 antagonist -6, OX1R antag-2 -24, CHO parental Ca -9, TAAR1 agonist 0 and GPR7 antag 8.
Screening COc1cc(CN2C[C@@H](CO)O[C@@H](n3cnc4c(N5CCN(C)CC5)ncnc43)C2)cc(OC)c1OC returned TAAR1 antagonist 0 and TAAR1 agonist 1.
`N#C/C(=C\Nc1ccccc1O)c1nc2ccccc2o1` gave OX1R antag-1 37, TAAR1 antagonist 87*, OX1R antag-2 23, CHO parental Ca 18, TAAR1 agonist 9, GPR7 antag 1, nonsel antag count 48*, TAAR1 ant conf 73*, Ga16 ag counter 10 and TAAR1 ag counter 13.
CNC(=O)C1CCCN1S(=O)(=O)c1ccc(OC)cc1 (stereo not drawn) was read as OX1R antag-1 8, TAAR1 antagonist 11, OX1R antag-2 -12, CHO parental Ca 0, TAAR1 agonist -1 and GPR7 antag -8.
Screening CC(C)(Oc1ccc(Cl)cc1)C(=O)NCC(c1cccs1)N1CCOCC1 (stereo not drawn) returned OX1R antag-1 19, TAAR1 antagonist 58*, OX1R antag-2 -9, CHO parental Ca -8, TAAR1 agonist 9, nonsel antag count 17, TAAR1 ant conf 23, Ga16 ag counter 5 and TAAR1 ag counter 1.
For COc1ccc(-c2c(C(=O)c3ccc(Br)cc3)[nH]c(N)c2C(=O)c2ccccc2)cc1OC the results were TAAR1 antagonist 60*, TAAR1 agonist 16, nonsel antag count 9, TAAR1 ant conf 34, Ga16 ag counter 9 and TAAR1 ag counter 26.
C=CCOc1cccn2c(N(C)C(=O)c3ccc(OC)cc3)c(CC)nc12 was read as TAAR1 antagonist -17 and TAAR1 agonist 0.
CCN(CC)S(=O)(=O)c1ccc(NC(=O)c2cc(-c3cccs3)nc3ccccc23)cc1 was read as OX1R antag-1 5, TAAR1 antagonist 60*, OX1R antag-2 -1, CHO parental Ca -12, TAAR1 agonist 17, GPR7 antag -8, nonsel antag count 29*, TAAR1 ant conf 41, Ga16 ag counter 8 and TAAR1 ag counter 6.
Screening COc1ccc(/C=N/NC(=O)c2nc(-c3ccccc3)cc(-c3ccccc3)n2)cc1OC returned OX1R antag-1 16, TAAR1 antagonist 51*, OX1R antag-2 -20, CHO parental Ca -16, TAAR1 agonist 21, GPR7 antag 0, nonsel antag count 26*, TAAR1 ant conf 44, Ga16 ag counter 7 and TAAR1 ag counter 9.
